This note sets out measurements from ChEMBL document CHEMBL4028906, “Allosteric Inhibitors of SHP2 with Therapeutic Potential for Cancer Treatment” (J Med Chem, 2017).

Calls of active or inactive are those of the source. No cut-off for these calls is given here.

The target in experiment [1] is Tyrosine-protein phosphatase non-receptor type 2 (Homo sapiens, UniProt P17706). The experiment is described as follows: Inhibition of TC-PTP (unknown origin) expressed in Escherichia coli BL21(DE3) using DIFMUP as substrate preincubated for 20 mins followed by substrate addition measured after 20 mins by phosphatase assay. An outline of the steps: (§1)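 Phosphatases purified from E. coli and run as for SHP2 E76A: 20 min room-temperature preincubation with compound in 0.1 M sodium acetate pH 5.0, then DIFMUP at each enzyme's Km, 20 min, fluorescence 358/455 nm. Eight 3-fold dilutions in duplicate; IC50 from at least three independent experiments.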

For experiment [2], the target named is T1, Tyrosine-protein phosphatase non-receptor type 11 (Homo sapiens) (UniProt Q06124).
T1 sequence (whole entry): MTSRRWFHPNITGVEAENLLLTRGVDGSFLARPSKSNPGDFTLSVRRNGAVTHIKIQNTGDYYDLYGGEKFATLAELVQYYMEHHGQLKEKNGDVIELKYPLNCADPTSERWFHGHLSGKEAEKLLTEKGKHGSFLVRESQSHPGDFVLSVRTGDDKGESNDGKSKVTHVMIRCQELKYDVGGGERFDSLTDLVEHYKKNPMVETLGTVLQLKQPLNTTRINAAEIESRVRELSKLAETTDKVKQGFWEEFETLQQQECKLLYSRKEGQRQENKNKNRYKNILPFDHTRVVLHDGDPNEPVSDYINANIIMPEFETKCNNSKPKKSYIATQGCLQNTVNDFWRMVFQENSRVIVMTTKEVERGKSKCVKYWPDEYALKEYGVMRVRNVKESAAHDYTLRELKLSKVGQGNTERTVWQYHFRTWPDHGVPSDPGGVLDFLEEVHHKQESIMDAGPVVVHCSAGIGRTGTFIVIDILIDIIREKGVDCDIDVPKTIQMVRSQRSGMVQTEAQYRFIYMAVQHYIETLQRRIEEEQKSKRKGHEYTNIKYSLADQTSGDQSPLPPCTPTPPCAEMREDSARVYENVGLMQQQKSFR
Kind of experiment: Allosteric inhibition of SHP2 PTP domain (unknown origin) expressed in Escherichia coli BL21(DE3) using DIFMUP as substrate preincubated for 20 mins followed by substrate addition measured after 20 mins by phosphatase assay. A digest of the protocol: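 His-tagged SHP2 constructs expressed in E. coli BL21(DE3) (0.5 mM IPTG, 5 h, 30 °C) and Ni-column purified. 1.5 nM enzyme preincubated 20 min at room temperature with compound in 0.1 M sodium acetate pH 5.0. DIFMUP then added, 20 min further, fluorescence at 358/455 nm. Eight 3-fold dilutions, duplicate wells, IC50 from at least three independent experiments.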

Experiment [3] deals with Low molecular weight phosphotyrosine protein phosphatase (Homo sapiens, UniProt P24666). The experiment is described as follows: Inhibition of LMW-PTP (unknown origin) expressed in Escherichia coli BL21(DE3) using DIFMUP as substrate preincubated for 20 mins followed by substrate addition measured after 20 mins by phosphatase assay. A digest of the protocol:
as §1

Experiment [4] concerns the target Dual specificity protein phosphatase 3 (Homo sapiens, UniProt P51452). Kind of experiment: Inhibition of VHR (unknown origin) expressed in Escherichia coli BL21(DE3) using DIFMUP as substrate preincubated for 20 mins followed by substrate addition measured after 20 mins by phosphatase assay. An outline of the steps:
as §1

The species named for experiment [5] is Homo sapiens. Kind of experiment: Selectivity ratio of IC50 for MKP3 (unknown origin) expressed in Escherichia coli BL21(DE3) to IC50 for SHP2 E76A mutant (unknown origin) expressed in Escherichia coli BL21(DE3). A digest of the protocol:
(§2)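 Ratio of IC50 values from one DIFMUP fluorescence assay (Ex/Em 358/455), room temperature, 0.1 M sodium acetate pH 5.0. His-tagged SHP2 E76A (1.5 nM) or counter-phosphatase purified from E. coli, preincubated 20 min with compound (eight 3-fold dilutions), then DIFMUP added for 20 min. DIFMUP was at Km for each counter-phosphatase. Duplicates; IC50 from at least three independent experiments.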

The species entered for experiment [6] is Homo sapiens. The experiment is described as follows: Selectivity ratio of IC50 for TC-PTP (unknown origin) expressed in Escherichia coli BL21(DE3) to IC50 for SHP2 E76A mutant (unknown origin) expressed in Escherichia coli BL21(DE3). A digest of the protocol: as §2
The target in experiment [7] is T1, Tyrosine-protein phosphatase non-receptor type 11 (Homo sapiens). Kind of experiment: Allosteric inhibition of SHP2 in human NCI-H661 cells assessed as downregulation of phosphorylated ERK1/2 levels at 2.5 to 20 uM after 2 hrs by Western blot analysis. Format: cell-based. An outline of the steps: (§3)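 NCI-H661 cells in 6-well plates exposed to inhibitor 2 h at 37 °C. RIPA lysates separated by SDS-PAGE, transferred to PVDF, milk-blocked, probed overnight at 4 °C for pERK1/2, ERK1/2, pAKT and AKT. Repeated at least three times.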
(In general: A western blot detects proteins with antibodies after separation by electrophoresis.)

Experiment [8] shares this target. Kind of experiment: Allosteric inhibition of SHP2 in human NCI-H661 cells assessed as downregulation of phosphorylated AKT levels at 2.5 to 20 uM after 2 hrs by Western blot analysis. Format: cell-based. A digest of the protocol: as §3
For experiment [9] the target is unchanged. The experiment is described as follows: Allosteric inhibition of SHP2 in human NCI-H661 cells assessed as downregulation of ERK1/2 activation at 10 uM after 60 mins by Western blot analysis. Format: cell-based. An outline of the steps:
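NCI-H661 cells given 10 µM inhibitor over a time course. Lysates immunoblotted for p-ERK1/2, ERK1/2, p-AKT and AKT. Repeated at least three times.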

Experiment [10] shares this target. Kind of experiment: Allosteric inhibition of SHP2 in human SF268 cells assessed as downregulation of YAP-mediated CYR61 gene expression ay 10 to 20 uM after 2 hrs by qRT-PCR analysis. Format: cell-based. A digest of the protocol:
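SF268 cells exposed to DMSO, 10 μM or 20 μM inhibitor for 2 h. RNA extracted, reverse-transcribed, and CTGF, CYR61, ANKRD1 and YAP mRNA quantified by qPCR; mean±s.d., n=3.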
In general terms: Real-time PCR tracks product formation cycle by cycle.

The target is the same in experiment [11]. Kind of experiment: Allosteric inhibition of SHP2 in human A549 cells harboring KRAS mutant assessed as upregulation of YAP Y357 phosphorylation at 5 and 10 uM after 2 hrs by Western blot analysis. Format: cell-based.
The subject of another experiment is MDA-MB-468. Kind of experiment: Antiproliferative activity against human MDA-MB-468 cells at 3 to 6 uM after 2 days by CellTiter-Glo assay. Format: functional, cell-based. A digest of the protocol:
(§4)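 3000 cells/well in 96-well plates, grown overnight, then inhibitor at indicated concentrations for 2 days (48 h). Viability by CellTiter-Glo; mean±s.d., n=3.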
In general terms: Cellular ATP, detected with luciferase, serves as a proxy for viable cell number.

A further experiment concerns KG-1a. The experiment is described as follows: Antiproliferative activity against human KG1a cells at 3 to 6 uM after 2 days by CellTiter-Glo assay. Format: functional, cell-based. An outline of the steps: as §4
The subject of the next experiment is KYSE-520 cell line. The experiment is described as follows: Antiproliferative activity against human KYSE520 cells at 3 to 6 uM after 2 days by CellTiter-Glo assay. Format: functional, cell-based. A digest of the protocol:
as §4

The test system of another experiment is KMS-11. The experiment is described as follows: Antiproliferative activity against human KMS11 cells at 3 to 6 uM after 2 days by CellTiter-Glo assay. Format: functional, cell-based. A digest of the protocol:
as §4

The next experiment deals with THP-1. The experiment is described as follows: Antiproliferative activity against human THP1 cells at 3 to 6 uM after 2 days by CellTiter-Glo assay. Format: functional, cell-based. An outline of the steps: as §4
The test system of a further experiment is KOPN-8. The experiment is described as follows: Antiproliferative activity against human KOPN8 cells at 3 to 6 uM after 2 days by CellTiter-Glo assay. Format: functional, cell-based. An outline of the steps: as §4
In another experiment the test system is Ramos. Kind of experiment: Antiproliferative activity against human Ramos cells at 3 to 6 uM after 2 days by CellTiter-Glo assay. Format: functional, cell-based. A digest of the protocol: as §4
A further experiment relates to MOLT-4. The experiment is described as follows: Antiproliferative activity against human MOLT4 cells at 3 to 6 uM after 2 days by CellTiter-Glo assay. Format: functional, cell-based. A digest of the protocol:
as §4

Dual specificity protein phosphatase 3, sequence (P51452 whole entry): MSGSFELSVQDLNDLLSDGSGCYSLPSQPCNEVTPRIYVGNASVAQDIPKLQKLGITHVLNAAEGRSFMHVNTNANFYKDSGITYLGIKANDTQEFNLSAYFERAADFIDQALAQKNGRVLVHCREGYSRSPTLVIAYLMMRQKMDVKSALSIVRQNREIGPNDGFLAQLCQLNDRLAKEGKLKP
Tyrosine-protein phosphatase non-receptor type 2, sequence (P17706 whole entry): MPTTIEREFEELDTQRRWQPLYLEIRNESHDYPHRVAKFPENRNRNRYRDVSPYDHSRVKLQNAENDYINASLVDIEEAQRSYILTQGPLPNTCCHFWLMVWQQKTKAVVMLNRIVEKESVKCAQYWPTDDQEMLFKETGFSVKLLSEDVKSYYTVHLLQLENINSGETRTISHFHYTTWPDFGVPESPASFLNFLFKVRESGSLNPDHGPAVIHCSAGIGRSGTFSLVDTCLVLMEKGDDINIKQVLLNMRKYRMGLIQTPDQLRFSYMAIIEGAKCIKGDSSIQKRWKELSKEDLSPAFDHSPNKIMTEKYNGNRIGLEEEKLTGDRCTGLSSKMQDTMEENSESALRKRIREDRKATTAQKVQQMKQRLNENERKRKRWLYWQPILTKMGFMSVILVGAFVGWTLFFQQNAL
Low molecular weight phosphotyrosine protein phosphatase, sequence (P24666 whole entry): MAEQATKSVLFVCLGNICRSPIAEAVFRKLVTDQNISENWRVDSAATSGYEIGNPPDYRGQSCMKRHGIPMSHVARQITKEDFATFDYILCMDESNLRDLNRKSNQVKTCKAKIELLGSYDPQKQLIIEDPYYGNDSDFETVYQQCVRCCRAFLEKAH

As to `CC1(N)CCN(c2nc(-c3ccc4cc(Br)ccc4c3)cs2)CC1`, the IC50 in [1], in experiment [3] and in [4] was > 100 µM throughout. In addition, the inhibition entry in experiment [2] was “inactive”. The Ratio IC50 in the experiment filed under Homo sapiens [5] and in the experiment filed under Homo sapiens [6] was > 30 each time. The inhibition result in [7], in experiment [8], in experiment [9], in experiment [10] and in [11] was “Active” each time. Also, the outcome with MDA-MB-468, in the experiment on KG-1a, in the experiment with KYSE-520 cell line, with KMS-11, with THP-1 and in the experiment on KOPN-8 was Active. In addition, the outcome in the experiment on Ramos and with MOLT-4 was Active.
